Key:
[1] = system: Endolysin (Enterobacteria phage T4), P00720 [L99A,M102H]; conditions: Tequatrovirus T4
[2] = system: Endolysin (Enterobacteria phage T4), P00720 [L99A,M102H]; conditions: Tequatrovirus T4; remark: listed apart in the source
[3] = system: Endolysin (Enterobacteria phage T4), P00720 [L99A,M102H]; conditions: Tequatrovirus T4; remark: listed apart in the source
[4] = system: Endolysin (Enterobacteria phage T4), P00720 [L99A,M102H]; assay: Binding affinity to Enterobacteria phage T4 lysozyme L99A/M102H double mutant expressed in Escherichia coli BL21(DE3) assessed as change in melting temperature at 0.5 mM at pH 5.4 by circular dichroism analysis; conditions: Tequatrovirus T4
Summary of the method: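 T4 lysozyme L99A/M102H from pET-28 in E. coli BL21(DE3), purified on Ni-NTA, ≥95% pure. Thermal melts followed by CD at pH 5.4, at least in triplicate. Ligand added from DMSO to 0.5 mM final, 0.1% DMSO final, controls included. ΔCp set to 10.5 kJ mol⁻¹ K⁻¹. Binder cutoff is ΔTm ≥0.4 °C. ΔGmelt = ΔTm × ΔS, with ΔS = ΔH/Tm.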

[5] = system: Endolysin (Enterobacteria phage T4), P00720 [L99A,M102H]; assay: Binding affinity to Enterobacteria phage T4 lysozyme L99A/M102H double mutant expressed in Escherichia coli BL21(DE3) assessed as change in melting temperature at 0.5 mM at pH 6.8 by circular dichroism analysis; conditions: Tequatrovirus T4
Summary of the method: (§1)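 CD thermal unfolding at pH 6.8 of Ni-NTA-purified T4 lysozyme L99A/M102H expressed from pET-28 in E. coli BL21(DE3). Ligand added from DMSO to 0.5 or 1 mM final, 0.1% DMSO final in all samples and controls. ΔCp set to 8.1 kJ mol⁻¹ K⁻¹. ΔTm ≥0.4 °C scored as binding. ΔGmelt = ΔTm × ΔH/Tm.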

[6] = system: Endolysin (Enterobacteria phage T4), P00720 [L99A,M102H]; assay: Binding affinity to Enterobacteria phage T4 lysozyme harboring L99A/M102H double mutant expressed in Escherichia coli BL21(DE3) assessed as change in melting temperature at 1 mM at pH 6.8 by circular dichroism analysis; conditions: Tequatrovirus T4
Summary of the method: as §1

[7] = system: Endolysin (Enterobacteria phage T4), P00720 [L99A,M102H]; conditions: Tequatrovirus T4; remark: listed apart in the source
Endolysin = Endolysin (Enterobacteria phage T4, UniProt P00720, L99A/M102H); parameters: species or system Tequatrovirus T4

Row | SMILES | ΔTm [2] [°C] | further results
1 | O=C(O)C(F)(F)F |  | ΔTm [1]: -0.8 °C
2 | FC(F)(F)c1c[nH]cn1 | 1 | 
3 | N#Cc1ccccc1O |  | ΔTm [3]: 0.6 °C
4 | Clc1n[nH]c2ncccc12 |  | ΔTm [4]: 0.1 °C; ΔTm [5]: 1 °C
5 | CC(CO)c1ccccc1 (configuration not stated) | 0.1 | 
6 | O=[N+]([O-])c1ccc(O)cc1 | 5 | ΔTm [6]: 4.5 °C
7 | N#Cc1ccc([N+](=O)[O-])s1 | 0.2 | 
8 | Nc1cc(F)c(F)cc1Br | 0.2 | ΔTm [6]: 0.8 °C
9 | OCCS |  | ΔTm [7]: 0 °C
10 | c1ccncc1 |  | ΔTm [6]: 0.1 °C
11 | Cc1cc(C(F)(F)F)n[nH]1 | 1.9 | 
12 | CC(=O)c1ccc(O)cc1 | 0.5 | 
13 | N#Cc1cc(Br)ccc1O | 2.2 | 
14 | N#CNC#N | -0.6 | 
15 | O=Cc1cc(O)ccc1Br |  | ΔTm [4]: 0.9 °C
16 | c1ccc2oncc2c1 | 0.2 | 
17 | OCc1cc(Cl)ccc1Cl | -0.1 | 

Row | SMILES | ΔTm [2] [°C] | further results
18 | OCCn1cccn1 | 0.3 | 
19 | Nc1ccc(F)cc1Cl | -0.3 | ΔTm [6]: 1.3 °C
20 | Cc1cc(C)[nH]n1 | -0.3 | ΔTm [6]: 1.4 °C
21 | Nc1ncc(Cl)s1 | 1.1 | 
22 | C#Cc1ccccc1N |  | ΔTm [4]: 0.5 °C; ΔTm [5]: 0.5 °C
23 | Oc1cc(C(F)(F)F)ccn1 | 0.1 | 
24 | C=CSc1ccccc1 | 1 | 
25 | CSc1ccc(F)cc1 | 0.4 | 
26 | Brc1c[nH]cn1 | 0.4 | Kd (Endolysin): 317 µM
27 | Cc1cc(C)n(CO)n1 | -0.7 | ΔTm [6]: 0.3 °C
28 | C=CCc1ccccc1O [2-ALLYLPHENOL] |  | ΔTm [7]: 2.9 °C
29 | OCc1ccc(Cl)c(Cl)c1 | 0.2 | 
30 | OCc1cccc(Br)c1 | -0.7 | 
31 | Nc1ccccc1 |  | ΔTm [4]: 0.2 °C; ΔTm [5]: 0.5 °C
32 | CCc1cc(O)ccc1Cl | -0.9 | 
33 | C#CC(O)c1ccccc1 (configuration not stated) |  | ΔTm [1]: 2.2 °C

— ChEMBL document CHEMBL2321727, “The impact of introducing a histidine into an apolar cavity site on docking and ligand recognition” (J Med Chem, 2013)
